13 compounds from ChEMBL document CHEMBL4334423, “Synthesis, molecular docking, and biological evaluation of novel 2-pyrazoline derivatives as multifunctional agents for the treatment of Alzheimer's disease” (Medchemcomm, 2019) can be followed below.

Series [1] addresses Amyloid-beta precursor protein (Homo sapiens) (UniProt P05067). Nature of the series: Inhibition of human amyloid beta (1 to 42) self-induced aggregation assessed as Amyloid beta (1 to 42) aggregation at 100 uM incubated for 48 hrs by thioflavin T-based fluorescence assay (reference value: 100%). The arrangement: scale not given: the % may be the effect or the level left.
In series [2] the test system is SH-SY5Y. The series can be described thus: cells. The series is classed as functional. The following applies: Homo sapiens.
The test system of series [3] is SH-SY5Y. Nature of the series: cells. The series is classed as functional. The following applies: Homo sapiens. The source holds these as a separate data set.
A short description of series [4]: Selectivity index, ratio of IC50 for human recombinant AChE expressed in HEK293 cells to IC50 for equine serum BChE. It is filed as cell-based. The procedure, abridged:
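Both enzymes were run by the same Ellman method: substrate 0.2–0.5 mM, DTNB 0.125 mM, 100 mM MOPS pH 8.0, 25 °C, read at 412 nm. IC50 came from dose–response curves, and selectivity = IC50(AChE)/IC50(BChE).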

Series [5] concerns the target Amyloid-beta precursor protein (Homo sapiens) (UniProt P05067). The series can be described thus: Inhibition of human amyloid beta (1 to 42) self-induced aggregation assessed as Amyloid beta (1 to 42) aggregation at 10 uM incubated for 48 hrs by thioflavin T-based fluorescence assay (reference value: 100%). The arrangement: scale not given: the % may be the effect or the level left.

The nature of series [6]: Cytotoxicity against mouse L929 cells assessed as cell viability at 10 uM incubated for 24 hrs by MTT assay (reference value: 100%). The series is classed as cell-based. The following applies: read-out: Activity. The essentials:
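L929 cells (ATCC CCL-1) seeded at 5000 per well, exposed to 10 μM compound for 24 h. MTT reagent was added, formazan dissolved in DMSO, and absorbance read at 570 and 690 nm. Viability is expressed relative to a non-treated control taken as 100%.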
Background: Tetrazolium assays rely on reduction of a dye to a coloured formazan, in cell work by metabolically active cells.

Series [7] has as its target T1, Cholinesterase (Equus caballus, UniProt P81908). The series can be described thus: Inhibition of equine serum BChE using butyrylthiocholine iodide as substrate by Ellman's method.
Series [8] has as its target T2, Acetylcholinesterase (Homo sapiens, UniProt P22303). The series can be described thus: Inhibition of human recombinant AChE expressed in HEK293 cells using acetylthiocholine iodide as substrate by Ellman's method. (In Ellman's method for cholinesterases, released thiocholine reacts with DTNB.)
In series [9] the target is T2, Acetylcholinesterase. The series can be described thus: Competitive inhibition of human recombinant AChE expressed in HEK293 cells using acetylthiocholine iodide as substrate by Dixon and slope replot analysis. The essentials: (§1)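 Ellman assay. Enzyme added last to a mix of thiocholine substrate (0.2–0.5 mM) and 0.125 mM DTNB in 100 mM MOPS pH 8.0 at 25 °C. Absorbance was followed at 412 nm. For kinetics, Dixon plots (1/v versus I) were built at inhibitor 0.5, 1, 10 and 100 μM and fitted with slope replots to get Ki. IC50 came from dose–response curves.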

Series [10] concerns the target T1, Cholinesterase. The series can be described thus: Partial non-competitive inhibition of equine serum BChE using butyrylthiocholine iodide as substrate by Dixon and slope replot analysis. The procedure, abridged:
as §1

Series [11] has as its target Cholinesterase (Equus caballus) (UniProt P81908). The series can be described thus: Partial non-competitive inhibition of equine serum BChE assessed as decrease in Vmax with unchanged Km using butyrylthiocholine iodide as substrate by Dixon and slope replot analysis. The procedure, abridged: as §1

Molecules are shown by their SMILES. Active and inactive are the calls of the source. No cut-off for these calls is given here.

T1 sequence (P81908 whole entry): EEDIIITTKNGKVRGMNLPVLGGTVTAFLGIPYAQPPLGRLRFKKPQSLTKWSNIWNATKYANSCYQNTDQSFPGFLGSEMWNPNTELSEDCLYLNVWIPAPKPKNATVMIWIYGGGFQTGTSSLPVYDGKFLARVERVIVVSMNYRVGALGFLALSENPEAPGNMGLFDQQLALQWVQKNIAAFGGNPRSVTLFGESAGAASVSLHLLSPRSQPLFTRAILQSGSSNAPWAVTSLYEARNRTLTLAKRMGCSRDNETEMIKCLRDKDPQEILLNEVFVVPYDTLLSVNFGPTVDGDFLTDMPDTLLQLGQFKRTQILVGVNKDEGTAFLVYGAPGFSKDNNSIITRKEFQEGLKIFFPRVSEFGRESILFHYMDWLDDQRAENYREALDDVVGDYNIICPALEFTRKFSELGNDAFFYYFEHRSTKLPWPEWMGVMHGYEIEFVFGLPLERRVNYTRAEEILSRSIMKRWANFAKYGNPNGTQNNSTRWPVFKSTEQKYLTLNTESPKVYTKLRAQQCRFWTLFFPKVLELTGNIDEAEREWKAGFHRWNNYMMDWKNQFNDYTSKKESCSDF
Sequence of Amyloid-beta precursor protein (Homo sapiens) (P05067 whole entry): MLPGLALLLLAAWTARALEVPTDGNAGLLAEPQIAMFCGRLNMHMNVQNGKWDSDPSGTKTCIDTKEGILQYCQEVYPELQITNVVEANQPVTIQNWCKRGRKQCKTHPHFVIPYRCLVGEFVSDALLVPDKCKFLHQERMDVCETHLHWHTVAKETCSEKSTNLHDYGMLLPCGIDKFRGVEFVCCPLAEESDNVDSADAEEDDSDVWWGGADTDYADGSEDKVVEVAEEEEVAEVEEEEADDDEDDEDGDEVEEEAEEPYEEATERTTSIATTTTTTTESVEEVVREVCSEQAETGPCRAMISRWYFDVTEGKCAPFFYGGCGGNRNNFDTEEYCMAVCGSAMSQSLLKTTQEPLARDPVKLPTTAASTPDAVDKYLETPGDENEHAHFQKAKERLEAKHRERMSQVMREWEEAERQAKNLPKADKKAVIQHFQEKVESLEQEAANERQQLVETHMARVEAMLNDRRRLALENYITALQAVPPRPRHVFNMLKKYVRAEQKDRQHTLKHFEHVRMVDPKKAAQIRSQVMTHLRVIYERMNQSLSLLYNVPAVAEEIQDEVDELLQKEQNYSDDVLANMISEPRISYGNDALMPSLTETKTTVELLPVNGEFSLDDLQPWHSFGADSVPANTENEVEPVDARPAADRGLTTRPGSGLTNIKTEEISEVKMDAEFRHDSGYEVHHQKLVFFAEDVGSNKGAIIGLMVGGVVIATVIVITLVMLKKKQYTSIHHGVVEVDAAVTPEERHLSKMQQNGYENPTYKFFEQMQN
T2 sequence (P22303 whole entry): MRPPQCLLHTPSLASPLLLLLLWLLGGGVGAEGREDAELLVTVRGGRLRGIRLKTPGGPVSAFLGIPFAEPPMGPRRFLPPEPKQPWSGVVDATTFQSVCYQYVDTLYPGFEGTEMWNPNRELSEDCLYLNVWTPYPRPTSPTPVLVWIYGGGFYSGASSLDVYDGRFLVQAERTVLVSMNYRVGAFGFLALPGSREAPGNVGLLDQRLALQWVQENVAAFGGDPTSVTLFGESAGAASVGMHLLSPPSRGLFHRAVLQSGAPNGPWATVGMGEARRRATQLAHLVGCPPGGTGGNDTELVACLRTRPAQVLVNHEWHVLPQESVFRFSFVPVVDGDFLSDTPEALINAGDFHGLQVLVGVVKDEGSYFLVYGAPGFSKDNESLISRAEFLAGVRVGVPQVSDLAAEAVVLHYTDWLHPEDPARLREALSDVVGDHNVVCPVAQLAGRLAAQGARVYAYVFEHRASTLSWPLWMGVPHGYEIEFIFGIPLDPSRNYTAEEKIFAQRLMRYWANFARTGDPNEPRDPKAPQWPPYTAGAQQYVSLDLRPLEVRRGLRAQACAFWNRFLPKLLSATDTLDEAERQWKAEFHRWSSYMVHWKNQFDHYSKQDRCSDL
Sequence of Cholinesterase (Equus caballus) (P81908 whole entry): as the sequence (P81908 whole entry) above

Turning to `COc1ccc(C2=NN(C(C)=O)C(c3ccc(N4CCC(Cc5ccccc5)CC4)cc3)C2)cc1OC` (stereo unspecified), the Activity amounted to 86.4% in series [1] and 82.2% in series [5]. For the same compound, the viability at 10 µM with SH-SY5Y [2] was 84.4%; in the series on SH-SY5Y [3] it was 83.5%. The Ratio IC50 in series [4] amounted to 9.8. Moreover, in [6], the viability at 24 h, 10 µM worked out at 101%. Moreover, the 50% inhibitory concentration (IC50) on Cholinesterase [7] was 2.1 µM; at Acetylcholinesterase [8] it was 20.1 µM.
Regarding `COc1ccc(C2=NN(C(C)=O)C(c3ccc(N4CCC(C)CC4)cc3)C2)cc1OC` (stereo unspecified), the Activity in series [1] amounted to 63.4%; in series [5], 80.6%. In addition, the viability at 10 µM in the series with SH-SY5Y [2] was 81.1%; in the series with SH-SY5Y [3], 78.4%. Also, in series [4], the Ratio IC50 was 19.9. The viability at 24 h, 10 µM in series [6] worked out at 95.4%. For the same compound, the 50% inhibitory concentration (IC50) on Cholinesterase [7] was 3.9 µM; at Acetylcholinesterase [8], 77.4 µM.
On to `COc1ccc(C2=NN(C(C)=O)C(c3ccc(N4CCN(Cc5ccccc5)CC4)cc3)C2)cc1OC` (stereo unspecified), for which, in [1], the Activity was found to be 89.8%. In addition, the viability at 10 µM worked out at 87% in the series on SH-SY5Y [2] and 69.3% with SH-SY5Y [3]. In addition, the Ratio IC50 in [4] worked out at 128. In series [6], the viability at 24 h, 10 µM turned out to be 93.3%. Besides, the 50% inhibitory concentration (IC50) against Cholinesterase [7] was found to be 0.5 µM; at Acetylcholinesterase [8] it was 62.8 µM.
Turning to `COc1ccc(C2=NN(C(C)=O)C(c3ccc(-n4cnc5ccccc54)cc3)C2)cc1OC` (stereo unspecified), the Ratio IC50 in [4] came out at 1.2. Also, the IC50 was 254 µM on Cholinesterase [7] and 319 µM on Acetylcholinesterase [8].
For `CCN1CCN(c2ccc(C3CC(c4ccc(OC)cc4)=NN3C(C)=O)cc2)CC1` (stereo unspecified), in series [4], the Ratio IC50 worked out at 1. Further, the half-inhibitory concentration (IC50) against Cholinesterase [7] was 217 µM; at Acetylcholinesterase [8], 221 µM.
Take `CO[C@H]1/C=C/O[C@@]2(C)Oc3c(C)c(O)c4c(O)c(c(/C=N/N5CCN(C)CC5)c(O)c4c3C2=O)NC(=O)/C(C)=C\C=C\[C@H](C)[C@H](O)[C@@H](C)[C@@H](O)[C@@H](C)[C@H](OC(C)=O)[C@@H]1C`: the Activity in series [1] was found to be 48.4%.
For `COc1ccc(C2=NN(C(C)=O)C(c3ccc(N4CCN(C)CC4)cc3)C2)cc1OC` (stereo unspecified), the Activity in series [1] was found to be 72.6%. The viability at 10 µM was determined as 93.6% in the series on SH-SY5Y [2] and 95.6% in the series on SH-SY5Y [3]. In addition, in [4], the Ratio IC50 is 1.1. The viability at 24 h, 10 µM in series [6] amounted to 93.3%. The IC50 at Cholinesterase [7] stood at 6 µM; on Acetylcholinesterase [8], 6.5 µM. Also, the Ki on Acetylcholinesterase [9] is 630 nM.
`COc1ccc(C2=NN(C(C)=O)C(c3ccc(N4CCN(Cc5ccccc5)CC4)cc3)C2)cc1` (stereo unspecified): the Ratio IC50 in [4] came out at 0.7. In addition, the IC50 against Cholinesterase [7] is 137 µM; on Acetylcholinesterase [8], 100 µM.
For the compound `COc1cc2c(cc1OC)C(=O)C(CC1CCN(Cc3ccccc3)CC1)C2` (stereo unspecified) [DONEPEZIL], the viability at 10 µM with SH-SY5Y [2] is 69%; in the series on SH-SY5Y [3], 62.5%.
For the compound `CCN1CCN(c2ccc(C3CC(c4ccc(OC)c(OC)c4)=NN3C(C)=O)cc2)CC1` (stereo unspecified), the Activity in series [1] amounted to 83.4%. The viability at 10 µM with SH-SY5Y [2] came out at 87.4%; in the series on SH-SY5Y [3] it was 67.9%. The compound also displayed a Ki on Cholinesterase [10] of 2220 nM. Moreover, in series [4], the Ratio IC50 was determined as 104. Also, the viability at 24 h, 10 µM in series [6] worked out at 89.2%. In [11], the inhibition entry was “Active”. Also, the values for the half-maximal inhibitory concentration (IC50) against Cholinesterase [7] and on Acetylcholinesterase [8] were 0.5 µM and 47.9 µM, respectively.
Regarding `COc1ccc(C2=NN(C(C)=O)C(c3ccc(N4CCN(c5ccccc5)CC4)cc3)C2)cc1OC` (stereo unspecified), the Ratio IC50 in [4] is 0.2. In addition, the half-inhibitory concentration (IC50) on Cholinesterase [7] was 1900 µM; on Acetylcholinesterase [8], 295 µM.
Regarding `COc1ccc(C2=NN(C(C)=O)C(c3ccc(-n4ccnc4)cc3)C2)cc1OC` (stereo unspecified), the Ratio IC50 in [4] worked out at 6.3. For the same compound, the IC50 against Cholinesterase [7] was determined as 32.7 µM; at Acetylcholinesterase [8] it was 206 µM.
For `COc1ccc(C2=NN(C(C)=O)C(c3ccc(-n4cncn4)cc3)C2)cc1OC` (stereo unspecified) the same measures were 34.8, 27.5 µM and 955 µM.

Usually IC50 stands for the concentration needed to halve the response being measured. As usually defined, the Ki is a measure of affinity in units of concentration, obtained from inhibition or displacement.
